Converted amounts (≈) assume the structure as drawn. The source made the active and inactive calls. No cut-off for these calls is given here.
What was measured:
HCT-116 [1] = test: Growth inhibition of human HCT116 cells after 72 hrs by alamar blue assay; format: functional; conditions: HCT-116, 72 h
Procedure, shortened: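 HCT-116 proliferation was read out by Alamar Blue. GI50 is reported in μM as the mean of at least three experiments.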

[2] = Aqueous solubility of the compound; format: physicochemical; conditions: buffer
Procedure, shortened: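 Solubility was determined in aqueous medium at pH 7.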

[3] = Fraction unbound in human plasma; format: ADME, cell-free
[4] = Lipophilicity, log D of the compound; format: physicochemical; conditions: octanol/water
MDR1 [5] = test: Apparent permeability from apical to basolateral side in pig LLC-PK1 cells expressing MDR1; format: ADME, cell-based, Sus scrofa
SW480 = test: Antiproliferative activity against human SW480 cells by alamar blue assay; format: functional
Procedure, shortened: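 SW480 proliferation was measured with the Alamar Blue read-out, and GI50 is reported in μM.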

[6] = AUC in rat at 10 mg/kg, po; format: ADME, organism-based; parameters: dose 10 mg/kg, route oral; conditions: plasma
Procedure, shortened: (§1)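 Rats received one oral dose of 10 mg/kg, and pharmacokinetic parameters were derived from that single administration.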

[7] = target: Glycogen synthase kinase-3 beta (Homo sapiens, UniProt P49841); test: Inhibition of GSK3beta
Glycogen synthase kinase-3 beta, sequence (P49841 whole entry): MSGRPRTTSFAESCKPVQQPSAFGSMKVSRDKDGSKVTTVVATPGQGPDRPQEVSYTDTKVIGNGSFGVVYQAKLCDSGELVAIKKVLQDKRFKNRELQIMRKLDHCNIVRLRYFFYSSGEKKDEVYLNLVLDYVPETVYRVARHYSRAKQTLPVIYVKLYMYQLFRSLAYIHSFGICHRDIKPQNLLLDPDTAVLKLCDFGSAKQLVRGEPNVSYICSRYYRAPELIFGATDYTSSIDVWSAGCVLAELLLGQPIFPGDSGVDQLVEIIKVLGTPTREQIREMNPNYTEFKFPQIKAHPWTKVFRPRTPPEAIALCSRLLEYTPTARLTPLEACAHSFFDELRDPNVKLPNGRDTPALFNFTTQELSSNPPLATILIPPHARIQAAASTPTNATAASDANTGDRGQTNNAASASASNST

[8] = target: Homeodomain-interacting protein kinase 2 (Homo sapiens, UniProt Q9H2X6); test: Inhibition of HipK2
Homeodomain-interacting protein kinase 2, sequence (Q9H2X6 whole entry): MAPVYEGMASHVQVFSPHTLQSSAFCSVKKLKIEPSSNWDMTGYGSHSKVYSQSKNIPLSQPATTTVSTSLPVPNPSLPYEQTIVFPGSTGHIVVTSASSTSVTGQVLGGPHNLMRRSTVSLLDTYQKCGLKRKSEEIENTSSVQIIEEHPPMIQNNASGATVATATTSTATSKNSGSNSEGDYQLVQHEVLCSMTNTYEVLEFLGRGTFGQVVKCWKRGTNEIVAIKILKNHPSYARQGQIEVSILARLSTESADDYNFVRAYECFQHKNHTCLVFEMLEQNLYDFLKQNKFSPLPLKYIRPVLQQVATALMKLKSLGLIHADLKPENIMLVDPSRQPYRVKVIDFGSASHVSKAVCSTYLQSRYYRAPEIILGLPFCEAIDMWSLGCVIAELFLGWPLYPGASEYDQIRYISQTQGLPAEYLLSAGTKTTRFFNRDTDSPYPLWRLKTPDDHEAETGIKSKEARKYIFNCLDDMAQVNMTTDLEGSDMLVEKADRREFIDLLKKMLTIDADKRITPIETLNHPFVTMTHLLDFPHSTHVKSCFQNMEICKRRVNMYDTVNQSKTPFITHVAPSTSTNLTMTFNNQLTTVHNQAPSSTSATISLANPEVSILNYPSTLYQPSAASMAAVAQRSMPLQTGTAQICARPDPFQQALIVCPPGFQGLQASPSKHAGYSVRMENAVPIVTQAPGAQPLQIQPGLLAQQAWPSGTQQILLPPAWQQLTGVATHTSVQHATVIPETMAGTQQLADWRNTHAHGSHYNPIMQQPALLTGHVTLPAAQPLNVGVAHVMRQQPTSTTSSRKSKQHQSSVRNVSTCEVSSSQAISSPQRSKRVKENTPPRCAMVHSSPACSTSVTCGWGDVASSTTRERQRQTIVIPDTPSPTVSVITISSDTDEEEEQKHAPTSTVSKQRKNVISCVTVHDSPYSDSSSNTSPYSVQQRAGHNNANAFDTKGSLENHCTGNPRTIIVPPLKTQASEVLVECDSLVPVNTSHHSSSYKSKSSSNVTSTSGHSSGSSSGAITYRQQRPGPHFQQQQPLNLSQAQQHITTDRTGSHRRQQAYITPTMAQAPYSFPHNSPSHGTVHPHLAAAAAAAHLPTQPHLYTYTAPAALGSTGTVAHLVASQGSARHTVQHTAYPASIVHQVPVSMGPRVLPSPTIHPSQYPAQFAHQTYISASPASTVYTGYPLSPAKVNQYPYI

[9] = target: Cyclin-dependent kinase 2 (Homo sapiens, UniProt P24941); test: Inhibition of CDK2
[10] = target: Voltage-gated inwardly rectifying potassium channel KCNH2 (Homo sapiens, UniProt Q12809); test: Inhibition of human Erg
Voltage-gated inwardly rectifying potassium channel KCNH2, sequence (Q12809 whole entry): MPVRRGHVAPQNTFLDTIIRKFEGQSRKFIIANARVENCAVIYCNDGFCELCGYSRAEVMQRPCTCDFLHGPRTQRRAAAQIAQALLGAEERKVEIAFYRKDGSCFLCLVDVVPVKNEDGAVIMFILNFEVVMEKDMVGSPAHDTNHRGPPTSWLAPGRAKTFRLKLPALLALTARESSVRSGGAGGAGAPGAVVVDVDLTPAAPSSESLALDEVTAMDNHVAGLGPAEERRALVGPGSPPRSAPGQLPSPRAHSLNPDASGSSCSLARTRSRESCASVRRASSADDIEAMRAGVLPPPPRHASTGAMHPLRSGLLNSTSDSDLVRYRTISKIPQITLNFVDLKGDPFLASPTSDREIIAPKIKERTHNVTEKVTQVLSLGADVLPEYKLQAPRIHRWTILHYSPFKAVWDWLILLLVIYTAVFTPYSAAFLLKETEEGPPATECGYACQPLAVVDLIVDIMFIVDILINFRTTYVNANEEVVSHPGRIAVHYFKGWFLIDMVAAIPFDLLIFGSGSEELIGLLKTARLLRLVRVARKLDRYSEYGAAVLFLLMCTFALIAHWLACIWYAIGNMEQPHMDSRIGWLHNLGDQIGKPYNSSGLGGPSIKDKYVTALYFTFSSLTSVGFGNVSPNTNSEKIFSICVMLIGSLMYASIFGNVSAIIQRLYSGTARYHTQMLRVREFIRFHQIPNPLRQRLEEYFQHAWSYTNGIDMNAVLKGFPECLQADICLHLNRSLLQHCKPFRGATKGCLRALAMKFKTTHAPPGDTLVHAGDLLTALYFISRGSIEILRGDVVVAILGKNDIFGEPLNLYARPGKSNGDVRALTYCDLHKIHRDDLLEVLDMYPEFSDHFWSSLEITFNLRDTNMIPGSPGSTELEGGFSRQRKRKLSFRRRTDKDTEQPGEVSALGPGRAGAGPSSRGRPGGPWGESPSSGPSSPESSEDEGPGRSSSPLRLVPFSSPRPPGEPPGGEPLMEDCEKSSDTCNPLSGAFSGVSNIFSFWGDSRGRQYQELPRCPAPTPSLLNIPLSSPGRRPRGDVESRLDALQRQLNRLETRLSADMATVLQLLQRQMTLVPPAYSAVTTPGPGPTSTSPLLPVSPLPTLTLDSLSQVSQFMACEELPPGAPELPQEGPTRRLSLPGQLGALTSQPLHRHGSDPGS

Cytochrome P450 1A2 = target: T1, Cytochrome P450 1A2 (Homo sapiens, UniProt P05177); test: Inhibition of CYP1A2; format: ADME
T1 sequence (P05177 whole entry): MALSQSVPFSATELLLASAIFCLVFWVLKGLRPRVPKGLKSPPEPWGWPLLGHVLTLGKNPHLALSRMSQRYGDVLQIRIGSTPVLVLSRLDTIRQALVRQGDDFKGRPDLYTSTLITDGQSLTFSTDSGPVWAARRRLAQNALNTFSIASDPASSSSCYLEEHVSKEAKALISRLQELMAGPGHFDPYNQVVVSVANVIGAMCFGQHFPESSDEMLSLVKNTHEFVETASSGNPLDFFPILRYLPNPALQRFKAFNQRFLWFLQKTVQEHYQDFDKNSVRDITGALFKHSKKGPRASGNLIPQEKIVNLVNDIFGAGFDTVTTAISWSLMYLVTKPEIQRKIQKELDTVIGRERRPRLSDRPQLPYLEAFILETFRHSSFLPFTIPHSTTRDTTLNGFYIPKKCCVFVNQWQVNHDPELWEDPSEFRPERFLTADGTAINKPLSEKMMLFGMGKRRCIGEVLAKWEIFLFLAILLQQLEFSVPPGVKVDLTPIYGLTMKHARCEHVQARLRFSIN

[11] = target: T2, Casein kinase II subunit alpha (Homo sapiens, UniProt P68400); test: Inhibition of full length N-terminus His-tagged human CK2alpha expressed in insect Sf21 cells using BODIPY-FL-RRRDDDSDDD-CONH2 as substrate after 20 mins
T2 sequence (P68400 whole entry): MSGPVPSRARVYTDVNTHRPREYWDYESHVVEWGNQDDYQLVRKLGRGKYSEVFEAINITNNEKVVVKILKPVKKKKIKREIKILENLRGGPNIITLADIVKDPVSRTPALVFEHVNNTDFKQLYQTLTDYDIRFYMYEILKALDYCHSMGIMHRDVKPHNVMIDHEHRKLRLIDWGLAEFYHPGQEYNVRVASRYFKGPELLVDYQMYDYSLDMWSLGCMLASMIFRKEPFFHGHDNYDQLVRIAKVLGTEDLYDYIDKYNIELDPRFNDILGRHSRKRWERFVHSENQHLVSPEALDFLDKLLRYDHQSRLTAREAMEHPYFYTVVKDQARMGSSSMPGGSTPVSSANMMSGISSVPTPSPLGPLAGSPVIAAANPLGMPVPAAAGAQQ

[12] = target: T2, Casein kinase II subunit alpha; test: Inhibition of CK2alpha in human HCT116 cells assessed as decrease in AKT phosphorylation at S129 residue after 3 to 24 hrs
[13] = Intrinsic clearance in rat liver microsomes; format: ADME, Microsome; conditions: read-out: CLH
MDR1 [14] = test: Apparent permeability from apical to basolateral side in MDCK cells expressing MDR1; format: ADME, cell-based, Canis lupus familiaris; conditions: dog
[15] = Oral bioavailability in rat at 10 mg/kg; format: ADME, organism-based; conditions: in vivo; procedure, shortened: as §1
[16] = Clearance in rat at 10 mg/kg, po; format: ADME, organism-based; parameters: dose 10 mg/kg, route oral; conditions: in vivo; procedure, shortened: as §1
HCT-116 [17] = test: Induction of apoptosis in human HCT116 cells assessed as caspase activation; format: functional, cell-based

SMILES | GI50 (HCT-116 [1]) | solubility [2] | fraction unbound [3] | logD [4] | GI50 (SW480) | further results
COc1ccc(-c2cc(Nc3ccn(C)n3)n3ncc(C#N)c3n2)cc1 | 4.5 µM | – | – | – | – | –
N#Cc1cnn2c(NC3CC3)cc(-n3ccc4ccc(CO)cc43)nc12 | 10.1 µM | < 1 µM | 0.019 | 3.1 | – | –
CC(=O)Nc1ccc2ccn(-c3cc(NCCN4CCOCC4)n4ncc(C#N)c4n3)c2c1 | – | 2 µM (≈ 0.889 µg/mL) | 0.11 | – | > 30 µM | Papp A→B (MDR1 [5]): ≤ 5 ×10⁻⁶ cm/s
N#Cc1cnn2c(N)cc(-c3ccccc3)nc12 | > 30 µM | – | – | – | – | –
CC(=O)Nc1ccc2c(c1)c(-c1cc(NC3CC3)n3ncc(C#N)c3n1)cn2C | 0.7 µM | – | – | – | 1.1 µM | –
CC(=O)Nc1ccc2ccn(-c3cc(NCCCN4CCCC4)n4ncc(C#N)c4n3)c2c1 | – | > 1000 µM | 0.067 | 1.8 | 13 µM | AUC [6]: 0.065 µM·h; Papp A→B (MDR1 [5]): ≤ 5 ×10⁻⁶ cm/s
CS(=O)(=O)Cc1ccc2ccn(-c3cc(NC4CC4)n4ncc(C#N)c4n3)c2c1 | 16.4 µM | < 1 µM | 0.018 | 2.5 | – | –
CC(=O)Nc1ccc2c(c1)c(-c1cc(NC3CC3)n3ncc(C#N)c3n1)cn2CCC(=O)O | – | – | – | – | – | IC50 [7]: 6 µM; IC50 [8]: 0.57 µM; IC50 [9]: > 30 µM
CC(=O)Nc1ccc2c(c1)N(c1cc(NC3CC3)n3ncc(C#N)c3n1)CC2 | 0.53 µM | – | – | – | 0.73 µM | IC50 [10]: > 33 µM
COC(=O)CCn1cc(-c2cc(NC3CC3)n3ncc(C#N)c3n2)c2cc(NC(C)=O)ccc21 | – | – | – | – | 6.6 µM | –
CC(=O)Nc1ccc2ccn(-c3cc(NC4COC4)n4ncc(C#N)c4n3)c2c1 | 2.2 µM | 1 µM (≈ 0.387 µg/mL) | 0.124 | 2.2 | 2.5 µM | –
CC(=O)Nc1cnc2ccn(-c3cc(NC4CC4)n4ncc(C#N)c4n3)c2c1 | 3 µM | – | – | – | 2.1 µM | IC50 [7]: 1 µM; IC50 (Cytochrome P450 1A2): > 20 µM; IC50 [11]: < 0.003 µM; IC50 [8]: 0.02 µM; IC50 [9]: > 30 µM
CC(=O)Nc1ccc2[nH]cc(-c3cc(NC4CC4)n4ncc(C#N)c4n3)c2c1 | 0.7 µM | – | – | – | 0.7 µM | IC50 [7]: 0.25 µM; IC50 [11]: 0.005 µM; IC50 [8]: < 0.003 µM; IC50 [9]: 14 µM; IC50 [12]: 0.077 µM
CC(=O)N(C)c1ccc2ccn(-c3cc(NC4CC4)n4ncc(C#N)c4n3)c2c1 | – | < 1 µM | – | 2.9 | – | IC50 [7]: 1.4 µM; IC50 [11]: 0.011 µM; IC50 [8]: < 0.003 µM; CLint scaled [13]: 100 mL/min/kg; IC50 [9]: > 30 µM; IC50 [12]: 0.034 µM
CC(=O)Nc1ccc2cnn(-c3cc(NC4CC4)n4ncc(C#N)c4n3)c2c1 | 3.7 µM | – | – | – | 5 µM | IC50 [7]: 0.7 µM; IC50 [11]: 0.026 µM; IC50 [10]: > 33 µM; IC50 [8]: 0.05 µM; IC50 [9]: > 30 µM
CC(=O)Nc1ccc2ccn(-c3cc(NC4CC4)n4ncc(C#N)c4n3)c2c1 | 0.53 µM | < 10 µM | < 0.01 | 3.3 | 1 µM | IC50 [7]: 0.13 µM; Papp A→B (MDR1 [14]): 22 ×10⁻⁶ cm/s; IC50 (Cytochrome P450 1A2): 0.1 µM; bioavailability [15]: 5%; IC50 [10]: 8.6 µM; CL/F [16]: 10 mL/min/kg; IC50 [8]: 0.03 µM; IC50 [9]: 26 µM; Activity (HCT-116 [17]): Active
N#Cc1cnn2c(N)cc(-c3cccs3)nc12 | > 30 µM | – | – | – | – | –
CC(=O)Nc1ccc2ccn(-c3cc(Nc4ccn(C)n4)n4ncc(C#N)c4n3)c2c1 | 0.46 µM | – | – | – | 0.56 µM | –
COc1ccncc1-c1cc(NC2CC2)n2ncc(C#N)c2n1 | 16 µM | – | – | – | 15 µM | –
CC(=O)Nc1ccc2ccn(-c3cc(NCCCN(C)C)n4ncc(C#N)c4n3)c2c1 | – | 750 µM (≈ 312 µg/mL) | 0.1 | 1.6 | 25 µM | IC50 [7]: 2.6 µM; IC50 [11]: 0.03 µM; IC50 [8]: 0.06 µM; IC50 [9]: > 30 µM; IC50 [12]: 1.2 µM
CC(=O)Nc1ccc2c(c1)c(-c1cc(NC3CC3)n3ncc(C#N)c3n1)cn2CCCO | 2.3 µM | – | – | – | 3.2 µM | –
COc1ccc(-c2cc(NC3CC3)n3ncc(C#N)c3n2)cc1 | 14 µM | – | – | – | – | –
CC(=O)Nc1cc2c(ccn2-c2cc(NC3CC3)n3ncc(C#N)c3n2)cc1C | > 30 µM | – | – | – | – | –
CC(=O)Nc1ccc2ccn(-c3cc(NCCN4CCCC4)n4ncc(C#N)c4n3)c2c1 | – | 15 µM (≈ 6.43 µg/mL) | 0.056 | 2.2 | – | –
CC(=O)Nc1ccc2c(c1)c(-c1cc(NC3CC3)n3ncc(C#N)c3n1)cn2CCO | 2.7 µM | – | – | – | 4.5 µM | –
CC(=O)Nc1ccc2ccn(-c3cc(NCCCCO)n4ncc(C#N)c4n3)c2c1 | 2.8 µM | 8 µM (≈ 3.23 µg/mL) | 0.041 | 2.6 | – | –

— ChEMBL document CHEMBL2062503, “Potent and Selective Inhibitors of CK2 Kinase Identified through Structure-Guided Hybridization” (ACS Med Chem Lett, 2012)
